Measured values as given in the array DNA melting data of Ke et al. (doi:10.1101/2024.01.08.574731).

Key:
[1] = folding enthalpy; higher = less favourable; fluorescence melt of hairpins on a sequencing array, two-state fit; conditions: sodium 0.088 M
In short: (§1)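 Library hairpins on a sequenced MiSeq flow cell carried annealed Cy3 and quencher oligos, and their Cy3 fluorescence was imaged in 50 mM Na-HEPES pH 8.0 with 25 mM NaCl, in 2.5 °C steps up to 60 °C. Signals were normalised to Cy3 before quenching and to control constructs. Melting temperature and folding enthalpy were obtained from bootstrapped two-state fits, combined by inverse-variance weighting across four replicates, and the fitted temperatures were then raised by 9.35 °C to match UV melts.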

[2] = melting temperature; fluorescence melt of hairpins on a sequencing array, two-state fit, raised by 9.35 °C to match UV melts; conditions: sodium 0.088 M
In short: as §1

Sequence: GCCCAGGGAAACCTGGAC (.(((((....))))).)
- folding enthalpy [1]: -13.4 kcal/mol
- Tm [2]: 49.4 °C

Sequence: GCCCAGGGAAACTTGGGC (((((.(....).)))))
- folding enthalpy [1]: -36.8 kcal/mol
- Tm [2]: 56.5 °C

Sequence: GCCCATCCGAAAGGAGGC (((..(((....))))))
- folding enthalpy [1]: -14.3 kcal/mol
- Tm [2]: 44.5 °C

Sequence: GCCCATCGAAAGATCGGC (((.(((....))).)))
- folding enthalpy [1]: -33.6 kcal/mol
- Tm [2]: 44.5 °C

Sequence: GCCCATGGAAACACGGGC ((((.((....)).))))
- folding enthalpy [1]: -43 kcal/mol
- Tm [2]: 49.4 °C

Sequence: GCCCATGGAAACATAGGC (((.(((....))).)))
- folding enthalpy [1]: -28.1 kcal/mol
- Tm [2]: 38.3 °C

Sequence: GCCCCACGAAAGTGAGGC (((.(((....))).)))
- folding enthalpy [1]: -37.8 kcal/mol
- Tm [2]: 55.8 °C

Sequence: GCCCCAGGAAACCAGGGC ((((..(....)..))))
- folding enthalpy [1]: -23.4 kcal/mol
- Tm [2]: 45.6 °C

Sequence: GCCCCAGGAAACTGGAGC ((.((((....)))).))
- folding enthalpy [1]: -25.3 kcal/mol
- Tm [2]: 46.7 °C

Sequence: GCCCCCCGAAAGGGCGGC (((.(((....))).)))
- folding enthalpy [1]: -32.6 kcal/mol
- Tm [2]: 60.2 °C

Sequence: GCCCCCGGAAACGAGGGC ((((.((....)).))))
- folding enthalpy [1]: -28.1 kcal/mol
- Tm [2]: 56 °C

Sequence: GCCCCCGGAAACGGGGAC (.(((((....))))).)
- folding enthalpy [1]: -11.4 kcal/mol
- Tm [2]: 53.2 °C

Sequence: GCCCCCTCGAAAGAGGGC (((..(((....))))))
- folding enthalpy [1]: -6 kcal/mol
- Tm [2]: 37.6 °C

Sequence: GCCCCGCGAAAGCAAGGC (((..((....))..)))
- folding enthalpy [1]: -16.2 kcal/mol
- Tm [2]: 46.5 °C

Sequence: GCCCCGCGAAAGCAGCGC ((.(.((....)).).))
- folding enthalpy [1]: -14.2 kcal/mol
- Tm [2]: 39.7 °C

Sequence: GCCCCGCGAAAGCCCGGC (((..((....))..)))
- folding enthalpy [1]: -14.7 kcal/mol
- Tm [2]: 38.9 °C

Sequence: GCCCCGCGAAAGCCTGGC (((..((....))..)))
- folding enthalpy [1]: -17 kcal/mol
- Tm [2]: 39.5 °C

Sequence: GCCCCGCGAAAGCTAGGC (((..((....))..)))
- folding enthalpy [1]: -18.7 kcal/mol
- Tm [2]: 45 °C

Sequence: GCCCCGCGAAAGCTCGGC (((..((....))..)))
- folding enthalpy [1]: -20.3 kcal/mol
- Tm [2]: 38.8 °C

Sequence: GCCCCGGGAAACCGGAGC ((.((((....)))).))
- folding enthalpy [1]: -22.7 kcal/mol
- Tm [2]: 56.1 °C

Sequence: GCCCCTCGAAAGAGAGGC (((.(((....))).)))
- folding enthalpy [1]: -31.4 kcal/mol
- Tm [2]: 52.8 °C

Sequence: GCCCCTCGAAAGAGGGC (((.(((....))))))
- folding enthalpy [1]: -13 kcal/mol
- Tm [2]: 61.5 °C

Sequence: GCCCCTTCGAAAGAAGGC (((..(((....))))))
- folding enthalpy [1]: -8.55 kcal/mol
- Tm [2]: 37 °C

Sequence: GCCCGAACGAAAGTTGGC (((..(((....))))))
- folding enthalpy [1]: -19.2 kcal/mol
- Tm [2]: 42.6 °C

Sequence: GCCCGAGGAAACTCGGAC (.(((((....))))).)
- folding enthalpy [1]: -13.1 kcal/mol
- Tm [2]: 48.4 °C

Sequence: GCCCGCGAAAGCGCAGGC ((((((....)))..)))
- folding enthalpy [1]: -20.1 kcal/mol
- Tm [2]: 56.3 °C

Sequence: GCCCGCGAAAGCGCTGGC ((((((....)))..)))
- folding enthalpy [1]: -16.5 kcal/mol
- Tm [2]: 58.5 °C

Sequence: GCCCGCGAAAGCGTAGGC ((((((....)))..)))
- folding enthalpy [1]: -22.3 kcal/mol
- Tm [2]: 62.4 °C

Sequence: GCCCGCGGAAACACGGGC (((((.(....).)))))
- folding enthalpy [1]: -47.9 kcal/mol
- Tm [2]: 62.9 °C

Sequence: GCCCGGCGAAAGCCGAGC ((.((((....)))).))
- folding enthalpy [1]: -18.4 kcal/mol
- Tm [2]: 68.3 °C

Sequence: GCCCGGCGAAAGCCTCGC ((..(((....)))..))
- folding enthalpy [1]: -6.9 kcal/mol
- Tm [2]: 27.3 °C

Sequence: GCCCGGCGAAAGCGCGGC (((..((....))..)))
- folding enthalpy [1]: -16.1 kcal/mol
- Tm [2]: 61.7 °C

Sequence: GCCCGGCGAAAGCGTGGC (((..((....))..)))
- folding enthalpy [1]: -20.2 kcal/mol
- Tm [2]: 57.9 °C

Sequence: GCCCGGTCGAAAGACGGC (((..(((....))))))
- folding enthalpy [1]: -18.1 kcal/mol
- Tm [2]: 51.7 °C

Sequence: GCCCGTCCGAAAGGAGGC (((..(((....))))))
- folding enthalpy [1]: -13.9 kcal/mol
- Tm [2]: 43.6 °C

Sequence: GCCCGTCGAAAGACGGC (((.(((....))))))
- folding enthalpy [1]: -10.7 kcal/mol
- Tm [2]: 63.6 °C

Sequence: GCCCGTTCGAAAGAAGGC (((..(((....))))))
- folding enthalpy [1]: -12.3 kcal/mol
- Tm [2]: 33.1 °C

Sequence: GCCCTACGAAAGTAAGGC (((.(((....))).)))
- folding enthalpy [1]: -31.3 kcal/mol
- Tm [2]: 47.4 °C

Sequence: GCCCTACGAAAGTACGGC (((.(((....))).)))
- folding enthalpy [1]: -27.3 kcal/mol
- Tm [2]: 46.2 °C

Sequence: GCCCTAGGAAACTAGAGC ((.((((....)))).))
- folding enthalpy [1]: -25 kcal/mol
- Tm [2]: 34.3 °C

Sequence: GCCCTATCGAAAGATGGC (((..(((....))))))
- folding enthalpy [1]: -23.5 kcal/mol
- Tm [2]: 37.5 °C

Sequence: GCCCTCGAAAGAGACGGC ((((((....)))..)))
- folding enthalpy [1]: -25.3 kcal/mol
- Tm [2]: 44.8 °C

Sequence: GCCCTCGAAAGAGAGGGC ((((((....)))..)))
- folding enthalpy [1]: -33 kcal/mol
- Tm [2]: 59.9 °C

Sequence: GCCCTCGAAAGAGATGGC ((((((....)))..)))
- folding enthalpy [1]: -23.6 kcal/mol
- Tm [2]: 46.4 °C

Sequence: GCCCTCGAAAGAGCGGC ((((((....))).)))
- folding enthalpy [1]: -37.3 kcal/mol
- Tm [2]: 55.7 °C
